Experimental data reported in ChEMBL document CHEMBL4513216, “Probing the Open Global Health Chemical Diversity Library for Multistage-Active Starting Points for Next-Generation Antimalarials” (ACS Infect Dis, 2020).

Assay: Toxicity liver stage against HepG2, at 10uM
Type: cell-based
Set-up: test concentration 10 uM, cell line HepG2-A16-CD81EGFP
Conditions: human, HepG2-A16-CD81EGFP cells; read-out: INHIBITION
Method in brief: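 Uninfected HepG2-A16-CD81EGFP cells, 3 × 10^3 per well, 1536-well, plated on prespotted compound at 10 μM final, parasite-free screening media added to match infected plates; puromycin 10 μM positive, DMSO 0.5% negative; run in parallel with 48 h PbLuc assay at 37 °C, 5% CO2; viability by CellTiter-Glo luminescence, normalized to controls.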

| Compound | cytotoxicity at 10 µM [%] |
| --- | --- |
| CCOCC1CN(S(=O)(=O)c2cccc(C)c2)Cc2nccn2C1 (configuration not stated) | -108 |
| CC1CCN(CCCNS(=O)(=O)c2cc(F)cc(F)c2)CC1 | 11.3 |
| Cc1nc(C)c(C)c(N(C)CCCc2nccn2C)n1 | 8.52 |
| CCN(CC(=O)NC(C)C)S(=O)(=O)N1CCCC(C)C1 (configuration not stated) | 2.77 |
| CCOCc1nnc(NCc2ccsc2)o1 | -0.432 |
| Cc1cccc(CN2C[C@@H]3COC[C@H](NS(C)(=O)=O)[C@@H]3C2)n1 | -2.6 |
| CC(=O)NCCCNCc1ccc(Cl)c2cccnc12 | -3.17 |
| Cc1nsc(N2CCCN(C(=O)NCc3cccnc3)CC2)n1 | -0.555 |
| CCc1nc(CN2CCCN(C(=O)Cc3cccs3)CC2)cs1 | 2.55 |
| CNC(=O)[C@@]12CCCN(c3ncccn3)[C@@H]1CN(C)C2 | 12.8 |
| CCc1n[nH]c(C2CN(C(=O)c3cnc(C)s3)CCO2)n1 (configuration not stated) | -6.64 |
| O=C(COc1ccc2c(c1)CCC2)N1CCOCC1c1ncon1 (configuration not stated) | -10.2 |
| CN(C)CCOCc1nnc2n1CCN(c1cnccn1)CC2 | 5.62 |
| Oc1ccc(C2Nc3ccccc3C3=NCCCN32)cc1 (configuration not stated) | -39.1 |
| CN1CCC(CCc2ccnc(Nc3cnccn3)c2)CC1 | -12.6 |
| O=C(CCn1ccccc1=O)Nc1ccc(C(=O)O)cc1 | 4.74 |
| Cc1nnc(NCc2ccc(F)cc2)o1 | 0.217 |
| O=C(c1ccsc1)N1CCc2onc(CN3CCOCC3)c2C1 | 5.07 |
| COC(=O)N1CCC(Nc2ccc(C#N)c(Cl)c2)C1 (configuration not stated) | -8.21 |
| CCc1cccc(C)c1NC(=O)NCCCN(CC)S(C)(=O)=O | 4.87 |
| Cc1ccc(N2CCCN(C(=O)c3cccc4c3ccn4C)CC2)nn1 | 0.983 |
| O=C(CCc1ccco1)N1CCCN(Cc2cscn2)CC1 | 3.28 |
| CN(C)c1ccc(C(=O)N2CCN(c3cnccn3)CC2)cn1 | -4.98 |

| Compound | cytotoxicity at 10 µM [%] |
| --- | --- |
| CN1CCC(CNC(=O)NCc2ccc(N(C)C)cc2)CC1 | -1.42 |
| CCCc1c(C(=O)N2CCN(c3cnccn3)CC2)cnn1C | 9.77 |
| Cc1nc(CN(C)S(=O)(=O)c2ccccc2C(F)(F)F)no1 | -3.03 |
| O=C(c1cccs1)N1CCc2ncc(Cn3cncn3)n2CC1 | -89.8 |
| O=C(Nc1nc2c(s1)CN(S(=O)(=O)C1CC1)CC2)c1ccc(=O)[nH]c1 | -11.1 |
| CC(C)n1ncc2c1NC(=O)CC21C(=O)Nc2c(Cl)cccc21 (configuration not stated) | -1.58 |
| CC(=O)Nc1ccc(SCC(O)COCc2ccco2)cc1 (configuration not stated) | 8.45 |
| Cc1cnc2c(S(=O)(=O)NC(=O)C(C)OCC3CC3)cccc2c1 (configuration not stated) | -1 |
| Cc1cccc(C2CCCN(C(=O)CN3CCOC3=O)C2)c1 (configuration not stated) | -2.82 |
| CN(C)Cc1cc(=O)n2c(n1)CN(S(=O)(=O)C1CC1)CCC2 | 4.53 |
| O=C(CCC(F)(F)F)NCC1CCCS1 (configuration not stated) | -1.58 |
| Cc1cnc(N2C(=O)CSC2c2cccs2)s1 (configuration not stated) | 0.847 |
| CCC(C)c1csc(NC(=O)Cc2csc(-c3nnc[nH]3)n2)n1 (configuration not stated) | -29.6 |
| O=C1C(Sc2nc(=O)ccn2C2CC2)CCN1c1ccccc1 (configuration not stated) | 1.27 |
| Cc1ccccc1CNC(=O)CN1CCCC(Cc2nccn2C)C1 (configuration not stated) | -15.4 |
| O=C(O)c1ccccc1-c1c(-c2ccccc2)ncn1C[C@H]1CCCN1 | 6.07 |
| CS(=O)(=O)CCC(=O)NC(c1ccc(F)cc1)C(F)(F)F (configuration not stated) | -4.44 |
| O=C(CC1CC1)N[C@@H]1CN(c2ncccn2)C[C@@H]2CCCO[C@@H]21 | 9.87 |
| COc1ccc(F)cc1C(=O)C1CCCN(Cc2cnc(C)s2)C1 (configuration not stated) | 6.26 |
| c1cncc(-c2ccc3c(c2)CCC32CCNCC2)c1 | -10.3 |
| O=C1COC2(CCN(Cc3cccs3)CC2)CN1c1cncnc1 | -124 |
| Cc1nc(C2CCCN2CC(=O)Nc2c(C)nn(C)c2C)no1 (configuration not stated) | -3.08 |
| CNS(=O)(=O)Cc1ccc(CNC(=O)Nc2cn[nH]c2)cc1 | -0.935 |

| Compound | cytotoxicity at 10 µM [%] |
| --- | --- |
| COc1cccc(-c2noc(CN3CCOCC3C)n2)c1 (configuration not stated) | -11.7 |
| O=C(O)C1c2nc[nH]c2CCN1CC(c1ccccc1)c1ccccc1 (configuration not stated) | -7.97 |
| Cc1ccc(NC2CCN(C(=O)c3ccc4c(c3)CCC4)CC2)nn1 | -8.19 |
| CCS(=O)(=O)N1CCCC(c2nc3ccccc3n2C(C)C)C1 (configuration not stated) | -6.11 |
| O=c1cc(-c2cccnc2)nc(-c2ccc(CN3CC[C@@H](O)C3)cc2)[nH]1 | 2.89 |
| Cc1ncc(C)c(N2CCC(CCc3ccccc3)(C(=O)O)CC2)n1 | 3.49 |
| Fc1cccc(CN2CCOCC3(CCN(C4CCOCC4)C3)C2)c1 (configuration not stated) | -0.503 |
| CC(C)CC(=O)Nc1ccccc1Oc1ccsc1C(=O)O | 6.2 |
| Cn1nc2c(cc1=O)CN(c1ncnc3ccsc13)CC2 | 9.3 |
| COc1c(F)cccc1C(=O)NC(C)c1cnn(C)c1 (configuration not stated) | 24.5 |
| CN(C)C(=O)[C@H]1C[C@H]2OCC[C@H]2N(CCOc2ccc(Cl)cc2)C1 | -115 |
| CN1CCOC(CNCc2nc(-c3ccccc3)cs2)C1 (configuration not stated) | -11.5 |
| CC(=O)N1CCC(CCNC(C)c2cc(F)cc(F)c2)CC1 (configuration not stated) | -0.988 |
| Cc1ccc(CN2CCNC(=O)C2CC(=O)NCc2n[nH]c(C)n2)cc1 (configuration not stated) | -3.83 |
| O=C(COC[C@]12COC[C@H]1CN(C1CCC1)C2)N1CCCC1 | -102 |
| CC(C)(C)OC(=O)NC(C)(C)c1noc(CSc2ccccn2)n1 | 9.18 |
| CC(C)c1cc(N[C@@H](CO)C(N)=O)n2nccc2n1 | -1.28 |
| CC[C@@H](CO)Nc1nccc(-c2cnc3sc(C)cn3c2=O)n1 | -14 |
| O=C1NCCCC1NC(=O)C1(c2cccc(Cl)c2)CCC1 (configuration not stated) | -2.09 |
| CCc1ccc(CNC(=O)NC(C)CN2CCOCC2)s1 (configuration not stated) | -1.84 |
| CN1CCOC(CNCc2nc(-c3ccoc3)no2)C1 (configuration not stated) | -5.27 |
| COC(=O)C1=C(C)N=C2SCC(=O)N2C1c1cn(C)nc1C (configuration not stated) | 8.9 |
| Cc1nc(-c2ccc(NCCc3ccc(O)cc3)nc2)[nH]c(=O)c1C | 20.5 |

| Compound | cytotoxicity at 10 µM [%] |
| --- | --- |
| CC(C)OCc1ccc(CNC(=O)CC(F)(F)F)cc1 | -2.26 |
| CN(CCCc1cnn(C)c1)C(=O)C1CCCN(C2CCCC2)C1 (configuration not stated) | -7.17 |
| Cc1cc(-c2cnc(NCc3ccncc3)nc2C(C)C)on1 | 59.7 |
| COc1ccccc1OCCn1c(C)c(C)oc1=O | -3.05 |
| CC(C)N(C)CC(=O)Nc1ccc(-n2ccc(C(N)=O)n2)cc1 | -3.54 |
| O=C(CCN1CCC(C(=O)c2cc(F)ccc2F)CC1)NC1CC1 | -7.74 |
| O=S(=O)(CCN1CCN(c2ccccc2O)CC1)c1ccc(Cl)cc1 | 14.4 |
| Cc1n[nH]c(SCC(=O)N[C@@H](C)C(N)=O)n1 | 8.07 |
| Cn1ccc(C(=O)NC2CCC23CCN(C(=O)N2CCCC2)CC3)c1 (configuration not stated) | 2.01 |
| c1cncc(CN2CCCn3nnc(CN4CCCCC4)c3C2)c1 | 12.8 |
| CO[C@H]1CN(C(=O)c2ccnnc2)[C@@H]2COC[C@H]12 | 2.83 |
| Cc1cc(C)c(CNC(=O)NCc2nnc3n2CCC3)c(=O)[nH]1 | 22.1 |
| Cc1nc(CN(C)C2CCN(Cc3ccc(Cl)s3)C2)no1 (configuration not stated) | -2.84 |
| Cc1cc(NC(=O)NCc2cccnc2OC(C)C)no1 | -11.5 |
| CC(CC(=O)O)CC(=O)Nc1sc2c(c1C(N)=O)CCc1ccccc1-2 (configuration not stated) | 8.26 |
| COCCNC(=O)c1cc(S(=O)(=O)N2CCCC2)cs1 | 6.15 |
| CCNc1ncnc2c1CN(C1CCCNCC1)C(=O)CN2C (configuration not stated) | 5.5 |
| Cc1nc(COCc2cnc3n2CCN(C(=O)C2CC2)C3C)cs1 (configuration not stated) | 11.4 |
| Cc1cc(C2CCCN(C(=O)c3ccc(Cl)o3)C2)n[nH]1 (configuration not stated) | -5.02 |
| COc1ccc(CN(C)C(=O)CSc2nnc(N)s2)c(OC)c1OC | 7.59 |
| Cc1noc(C2CCCN(C(=O)c3ccc(Br)cc3F)C2)n1 (configuration not stated) | -8.06 |
| C[S+]([O-])c1nncn1CC(=O)c1ccc(OC(F)F)cc1 (configuration not stated) | -8.56 |
| N#CCCN(Cc1ccco1)C(=O)COC1CCCCC1 | 6.35 |

| Compound | cytotoxicity at 10 µM [%] |
| --- | --- |
| Cc1ncoc1C(=O)N1C[C@@H]2COC[C@]2(c2nnc(C3CC3)o2)C1 | -2.08 |
| CCc1noc(C)c1C(=O)N1CCC2(CCCN(CC(C)(C)C)C2=O)C1 (configuration not stated) | 3.75 |
| Cc1nc(-c2c(C)noc2C)cc(C2CCN(CC(=O)N(C)C)CC2)n1 | 5.84 |
| O=C(NC1CC1)c1cc2c(s1)CCN2C(=O)C1CC1 | 6.17 |
| COCCN(Cc1cccs1)C(=O)C1CCCN(C(N)=O)C1 (configuration not stated) | 6.4 |
| c1cc2c(cc1C1(CNC3=NCCN3)CCCC1)OCCO2 | 11 |
| Cc1cccc(C(=O)N2CCSCC2)c1NC(=O)c1cccnc1 | -2.83 |
| Cc1cnccc1N1CCCN(Cc2ccc(-c3cc[nH]n3)o2)CC1 | -5.13 |
| CCn1ccnc1C1CCN(Cc2c(F)cccc2F)CC1 | -6.82 |
| Cc1cc(C2CCC2)nc(N2CCN(Cc3nccn3C)CC2)n1 | -6.86 |
| COCC(=O)N1CC2(CCN(c3ccccc3)C2)C1 | 10.1 |
| O=C(NC1CC(F)(F)C1)[C@]12COC[C@H]1CN(Cc1ccccc1)C2 | -108 |
| O=C(NCCc1ccccc1)NCC(O)c1cccc(F)c1 (configuration not stated) | -7.24 |
| CCn1nc(C)c2nc(C(C)C)nc(N3CCOCC3)c21 | 2.88 |
| O=C(CCC(=O)N1CCC(Cc2ccc(CO)cc2)C1)c1ccccc1 (configuration not stated) | 0.727 |
| CC(=O)NCCNC(=O)CN1CCCC1c1c(C)nn(C)c1C (configuration not stated) | -25.1 |
| CSC1(CNC(=O)NCc2sccc2C)CCOCC1 | -49.6 |
| CCOc1cccc2c1OCC(C(=O)NS(=O)(=O)c1ccc(Cl)cc1)=C2 | -11.1 |
| COCc1noc(Cn2ccc3ccccc3c2=O)n1 | 0.761 |
| COc1ccc(CN2CCn3c(CO)nnc3C2)cc1CN1CCCC1 | -24.5 |
